The record followed here is ChEMBL document CHEMBL1777667, “Synthesis and antibacterial activity of some binaphthyl-supported macrocycles containing a cationic amino acid” (2011).

SMILES strings stand for the structures. Values after ≈ are worked out from the molar mass of the structure shown.

The subject of the first test is Staphylococcus aureus. Description: Antibacterial activity against Staphylococcus aureus ATCC 6538P by two fold dilution method. In kind it is functional.
Conditions: not given
An outline of the steps: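 Compounds dissolved in 10% methanol/water as stock, diluted in water, then serially twofold-diluted in LB across eight wells in triplicate. Overnight (14 h) LB culture grown at 37 °C, diluted 1 in 1,000 and added to wells. Media-only, no-compound and vancomycin controls were run. Operator was blinded. MIC read by eye as the concentration next to the first well of obvious growth.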
As for `COC(=O)[C@@H]1CC=CCc2cc3ccccc3c(c2OC)-c2c(OC)c(cc3ccccc23)CC(NC(C)=O)C(=O)N[C@H](CCCCN)C(=O)N1.Cl` (mixture of isomers; 25), the MIC – broadly, the lowest concentration found to suppress growth – amounted to 31 µg/mL.
On the same count and under the same terms, in the case of `COC(=O)[C@@H]1C/C=C/Cc2cc3ccccc3c(c2OC)-c2c(OC)c(cc3ccccc23)CC(NC(C)=O)C(=O)N[C@H](CCCNC(=N)N)C(=O)N1.Cl` (mixture of isomers; 24) it was 62 µg/mL.
The compound `COC(=O)[C@@H]1CC=CCc2cc3ccccc3c(c2OC)-c2c(OC)c(cc3ccccc23)CC(NC(C)=O)C(=O)N[C@H](CCCCN)C(=O)N1.Cl` (mixture of isomers; 1) returned a minimal inhibitory concentration (MIC) of 16 µg/mL.
Turning to `COC(=O)[C@@H]1CC=CCc2cc3ccccc3c(c2OC)-c2c(OC)c(cc3ccccc23)CC(NC(C)=O)C(=O)N[C@H](CCCCN)C(=O)N1.Cl` (mixture of isomers; 26), the MIC was found to be 8 µg/mL.
The compound `COC(=O)[C@@H]1CC=CCc2cc3ccccc3c(c2OC)-c2c(OC)c(cc3ccccc23)CC(NC(C)=O)C(=O)N[C@H](CCCCN)C(=O)N1.Cl` (mixture of isomers; 21) came in with a minimal inhibitory concentration (MIC) of 62 µg/mL.

Staying with this test, now noted: Staphylococcus aureus, ATCC 6538P; read-out: MIC.
Turning to `COC(=O)[C@@H]1C/C=C/Cc2cc3ccccc3c(c2OC)-c2c(OC)c(cc3ccccc23)CC(NC(C)=O)C(=O)N[C@H](CCCCNC(=O)OC(C)(C)C)C(=O)N1` (mixture of isomers), the MIC is > 250 µg/mL.
For the compound `COC(=O)[C@@H]1C/C=C/Cc2cc3ccccc3c(c2OC)-c2c(OC)c(cc3ccccc23)CC(NC(C)=O)C(=O)N[C@@H](C)C(=O)N[C@@H](CCCCN)C(=O)N1.Cl` (mixture of isomers), the minimal inhibitory concentration (MIC) was > 250 µg/mL.
Turning to `COC(=O)[C@@H]1C/C=C/Cc2cc3ccccc3c(c2OC)-c2c(OC)c(cc3ccccc23)CC(NC(C)=O)C(=O)N[C@H](CCCNC(=N)NS(=O)(=O)c2c(C)c(C)c3c(c2C)CCC(C)(C)O3)C(=O)N1` (mixture of isomers), the minimum inhibitory concentration (MIC) worked out at 31 µg/mL.
The same measure, in the same setting: in the case of `C=CCc1cc2ccccc2c(-c2c(OC)c(CC(NC(C)=O)C(=O)N[C@@H](CCCNC(=N)N)C(=O)N[C@@H](CC=C)C(=O)OC)cc3ccccc23)c1OC` (some centres not stated) it was 4 µg/mL (≈ 5.33 µM); in that of `C=CCc1cc2ccccc2c(-c2c(OC)c(CC(NC(C)=O)C(=O)N[C@H](CCCNC(=N)N)C(=O)N[C@@H](CC=C)C(=O)OC)cc3ccccc23)c1OC` (some centres not stated), 4 µg/mL (≈ 5.33 µM).
In the case of `COC(=O)[C@@H]1C/C=C/Cc2cc3ccccc3c(c2OC)-c2c(OC)c(cc3ccccc23)CC(NC(C)=O)C(=O)N[C@H](CCCNC(=N)N)C(=O)N1.Cl` (mixture of isomers; 22), the MIC turned out to be 62 µg/mL.
Still for that read-out and setting: with `COC(=O)[C@@H]1C/C=C/Cc2cc3ccccc3c(c2OC)-c2c(OC)c(cc3ccccc23)CC(NC(C)=O)C(=O)N[C@@H](CCCCNC(=O)OCC2c3ccccc3-c3ccccc32)C(=O)N1` (mixture of isomers) the figure was > 250 µg/mL.
